This is an account of results in ChEMBL document CHEMBL1134280, “Discovery and biological evaluation of a new family of potent inhibitors of the dual specificity protein phosphatase Cdc25” (J Med Chem, 2001).

The IC50 is the point on the concentration scale where inhibition reaches its midpoint.

The target in assay [1] is Dual specificity protein phosphatase 3 (Homo sapiens, UniProt P51452). Nature of the assay: Inhibitory Activity against Recombinant Human VHR. The essentials:
(§1)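 GST-fusion enzyme (Cdc25B₂, VHR) or human recombinant PTP1B, with O-methyl fluorescein phosphate as substrate in a miniaturized microtiter format. After 60 min at ambient temperature, product fluorescence was read (excitation 485/20, emission 530/30). IC50 values were taken from concentration–response data.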

The target in assay [2] is T1, Tyrosine-protein phosphatase non-receptor type 1 (Homo sapiens, UniProt P18031).
T1 sequence (P18031 whole entry): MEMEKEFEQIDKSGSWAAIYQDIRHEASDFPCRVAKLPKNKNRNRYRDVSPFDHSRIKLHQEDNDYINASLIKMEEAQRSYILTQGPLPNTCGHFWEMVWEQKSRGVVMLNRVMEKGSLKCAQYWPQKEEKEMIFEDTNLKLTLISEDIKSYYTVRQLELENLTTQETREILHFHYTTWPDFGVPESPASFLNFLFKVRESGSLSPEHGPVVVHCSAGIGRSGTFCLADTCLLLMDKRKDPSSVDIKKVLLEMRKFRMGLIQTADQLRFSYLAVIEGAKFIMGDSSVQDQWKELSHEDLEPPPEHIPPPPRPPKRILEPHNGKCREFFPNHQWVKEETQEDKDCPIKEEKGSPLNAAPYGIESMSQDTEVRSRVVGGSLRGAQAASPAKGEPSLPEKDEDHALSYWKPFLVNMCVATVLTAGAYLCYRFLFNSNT
Nature of the assay: Inhibitory Activity against Recombinant Human PTP1. In short, it runs like this:
as §1

The target in assay [3] is T2, M-phase inducer phosphatase 2 (Homo sapiens, UniProt P30305).
T2 sequence (P30305 whole entry): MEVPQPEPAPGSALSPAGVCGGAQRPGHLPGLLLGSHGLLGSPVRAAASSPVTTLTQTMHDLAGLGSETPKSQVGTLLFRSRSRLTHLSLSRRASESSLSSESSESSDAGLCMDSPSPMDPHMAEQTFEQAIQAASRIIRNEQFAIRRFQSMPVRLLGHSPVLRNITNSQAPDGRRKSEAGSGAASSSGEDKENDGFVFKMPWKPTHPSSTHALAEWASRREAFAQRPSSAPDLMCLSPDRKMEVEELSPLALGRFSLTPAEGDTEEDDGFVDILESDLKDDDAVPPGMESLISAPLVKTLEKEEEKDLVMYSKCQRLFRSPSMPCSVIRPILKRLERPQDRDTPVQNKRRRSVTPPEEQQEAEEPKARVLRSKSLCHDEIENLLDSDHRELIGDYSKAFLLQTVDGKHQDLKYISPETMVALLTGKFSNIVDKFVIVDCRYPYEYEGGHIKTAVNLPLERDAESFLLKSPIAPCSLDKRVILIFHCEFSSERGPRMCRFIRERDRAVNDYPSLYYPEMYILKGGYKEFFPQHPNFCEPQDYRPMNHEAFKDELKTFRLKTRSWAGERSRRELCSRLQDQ
Description: Inhibitory activity against recombinant human cell division cycle 25B. The essentials: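 GST-fusion enzyme (Cdc25B₂, VHR) or human recombinant PTP1B, with O-methyl fluorescein phosphate as substrate in a miniaturized microtiter format. IC50 values were taken from concentration–response data.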

Each structure is given as a SMILES string.

Dual specificity protein phosphatase 3, sequence (P51452 whole entry, the tested form may be a part): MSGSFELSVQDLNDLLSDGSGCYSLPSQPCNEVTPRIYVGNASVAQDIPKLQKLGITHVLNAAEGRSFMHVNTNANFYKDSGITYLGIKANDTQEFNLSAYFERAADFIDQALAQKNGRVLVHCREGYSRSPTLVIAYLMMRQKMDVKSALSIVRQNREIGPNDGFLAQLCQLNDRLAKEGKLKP

For the molecule `O=C1C(Cl)=C(NCCN2CCOCC2)C(=O)c2ncccc21`, the results for the IC50 in assay [1] and in assay [2] were 4 µM and above 100 µM, respectively.

With `O=C1/C(=N/CCc2cc(Br)c(O)c(Br)c2)C=C(O)c2cccnc21`, the IC50 in assay [1] came to 8.5 µM; in assay [2], 8 µM; in assay [3], 0.64 µM.

For the molecule `O=C1C(Cl)=C(NCCN2CCOCC2)C(=O)c2cnncc21`, the IC50 worked out at 1.1 µM in assay [1], 9.8 µM in assay [2] and 0.43 µM in assay [3].

On to `O=C1C(Cl)=C(Cl)C(=O)c2ncccc21`, for which the figures for the IC50 in assay [1], in assay [2] and in assay [3] were above 10 µM, above 10 µM and 4.6 µM, respectively.

Consider `O=C1C(Cl)=C(Cl)C(=O)c2cnccc21`, for which the IC50 is above 10 µM in assay [1], above 10 µM in assay [2] and 1.5 µM in assay [3].

As to `O=C1C=CC(=O)c2ncccc21`, the IC50 in assay [1] was above 10 µM; in assay [2], above 10 µM; in assay [3], 3 µM.

On to `O=C1C(NCCN2CCOCC2)=C(Cl)C(=O)c2ncccc21`, for which the results for the IC50 in assay [1], in assay [2] and in assay [3] were above 10 µM, above 10 µM and 0.82 µM, respectively.

In the case of `O=C1C(Cl)=C(NCCc2c[nH]c3ccccc23)C(=O)c2ncccc21`, the values for the IC50 in assay [1], in assay [2] and in assay [3] were above 10 µM, above 10 µM and 5.1 µM, respectively.

As for `O=C1C(Cl)=C(NCCN2CCOCC2)C(=O)c2cnccc21`, the concentration for half-maximal inhibition (IC50) in assay [1] was above 10 µM; in assay [2] it was above 10 µM; in assay [3], 0.59 µM.

`CC(/N=C1\C=C(O)c2ncccc2C1=O)C(O)c1ccccc1` (centres undefined): the values for the IC50 in assay [1], in assay [2] and in assay [3] were above 10 µM, above 10 µM and 0.67 µM, respectively.

Take `O=C1C(Cl)=C(Cl)C(=O)c2ncncc21`: the IC50 was above 10 µM in assay [1], above 10 µM in assay [2] and 4.8 µM in assay [3].

Regarding `O=C1C(Cl)=C(N2CCN(CCOCCO)CC2)C(=O)c2ncccc21`, the values for the IC50 in assay [1], in assay [2] and in assay [3] were above 10 µM, above 10 µM and 0.9 µM, respectively.

For `CC(/N=C1\C=C(O)c2cccnc2C1=O)C(O)c1ccccc1` (centres undefined), the IC50 is 16 µM in assay [1], above 100 µM in assay [2] and 0.51 µM in assay [3].

On to `COC(=O)c1nc(-c2ccc3c(n2)C(=O)C(=N)C(OC)=C3O)c(N)c(-c2ccc(OC)c(OC)c2O)c1C`, for which the IC50 in assay [1] turned out to be 5.1 µM; in assay [2], 8.7 µM; in assay [3] it was 0.37 µM.

`O=C1C(Cl)=C(NC2CCc3ccccc32)C(=O)c2ncccc21` (centres undefined): the IC50 in assay [3] was 0.3 µM.

`O=C1/C(=N\C(Cc2c[nH]c3ccccc23)C(=O)O)C(Cl)=C(O)c2cccnc21` (centres undefined): the IC50 in assay [1] was above 10 µM; in assay [2] it was above 10 µM; in assay [3], 16 µM.

As to `CCCCCCOc1ccc(NC2=C(Cl)C(=O)c3cccnc3C2=O)cc1`, the IC50 was above 10 µM in assay [1], above 10 µM in assay [2] and 0.93 µM in assay [3].

On to `O=C1C(Cl)=C(Cl)C(=O)c2cnncc21`, for which the IC50 in assay [1] is above 10 µM; in assay [2], above 10 µM; in assay [3], 8.9 µM.

For `COc1cc(CC/N=C2\C=C(O)c3cccnc3C2=O)ccc1O`, the figures for the IC50 in assay [1], in assay [2] and in assay [3] were 17 µM, above 100 µM and 0.45 µM, respectively.
